These results are taken from ChEMBL document CHEMBL4513216, “Probing the Open Global Health Chemical Diversity Library for Multistage-Active Starting Points for Next-Generation Antimalarials” (ACS Infect Dis, 2020).

This data set can be described thus: Toxicity liver stage against HepG2, at 10uM. It counts as cell-based. On the set-up: test concentration 10 uM, cell line HepG2-A16-CD81EGFP. The conditions noted are these: human, HepG2-A16-CD81EGFP cells; read-out: INHIBITION
In short, it runs like this: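 Uninfected HepG2-A16-CD81EGFP cells, 3 × 10^3 per well, 1536-well, plated on prespotted compound at 10 μM final, parasite-free screening media added to match infected plates; puromycin 10 μM positive, DMSO 0.5% negative; run in parallel with 48 h PbLuc assay at 37 °C, 5% CO2; viability by CellTiter-Glo luminescence, normalized to controls.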
Regarding `CCN(CC)C(=O)CSc1nnc(CCNC(=O)OC(C)(C)C)o1`, the cytotoxicity at 10 µM was found to be 12%.

In the case of `COC(=O)c1cccc2nc([C@H]3CCN(C4CCN(C)CC4)C3)oc12`, the cytotoxicity at 10 µM is -3.54%.

As for `CNC(=O)[C@@H](C1CCCCC1)N1CCC[C@H]1C(=O)NC1CC1`, the cytotoxicity at 10 µM came out at 5.56%.

Regarding `CNC(=O)c1ccccc1-c1ccc(S(C)(=O)=O)cc1`, the cytotoxicity at 10 µM was -2.07%.

For `CCOC(=O)CNC(=O)C1OC(c2ccccc2)=NN1C(C)=O` (stereo unspecified), the cytotoxicity at 10 µM was 0.53%.

Take `Cc1c(-c2ccccc2)nc2c(c(C)c(C)n2CCN(C)C)c1N`: the cytotoxicity at 10 µM came out at 24.6%.

As to `COc1ccccc1CNc1c(N2CCN(C(C)=O)CC2)c(=O)c1=O`, the cytotoxicity at 10 µM was -0.707%.

For `COCCNC(=O)c1cc(-c2ccc3c(c2)CCO3)n[nH]1`, the cytotoxicity at 10 µM was found to be 0.843%.

For `O=C(Nc1ncnc2c1CCC2)c1ccc2c(c1)OCO2`, the cytotoxicity at 10 µM came to 4.42%.

As to `O=C1CCCC2(CCN(C(=O)c3cnccn3)CC2)N1`, the cytotoxicity at 10 µM is -12.9%.

As for `O=C(NC1CCCC1)c1n[nH]c2c1CNCC2`, the cytotoxicity at 10 µM turned out to be 0.582%.

In the case of `CC(=O)N1CCCc2sc(C(=O)NC3CC3)nc21`, the cytotoxicity at 10 µM was -132%.

Take `CS(=O)(=O)N[C@H]1COC[C@@H]2CN(Cc3ccco3)C[C@@H]21`: the cytotoxicity at 10 µM was 9.12%.

Take `O=C(NCC1CC1)C1CN(Cc2cccs2)Cc2ccnn2C1` (stereo unspecified): the cytotoxicity at 10 µM was -3.94%.

With `O=C(O)c1nc(SCc2ccc(F)cc2)ncc1Br`, the cytotoxicity at 10 µM is -3.11%.

For `CC(C)n1[nH]c(=O)c2c1NC(=O)CC2c1ccncc1` (stereo unspecified), the cytotoxicity at 10 µM is -4.66%.

For the molecule `O=C(Cn1nc2c(cc1=O)CCCC2)N[C@@H](C(=O)O)c1ccccc1`, the cytotoxicity at 10 µM was 5.76%.

As to `CC(=O)c1cccc(NC(=O)COc2c(C)n(C)ccc2=O)c1`, the cytotoxicity at 10 µM amounted to 2.45%.

On to `O=C(CSC1=NS(=O)(=O)c2cc(F)ccc2N1)c1ccc(Cl)cc1`, for which the cytotoxicity at 10 µM is 10.3%.

As for `Cc1cc2nc(SCC(=O)N3CCCC3)n(C(C)C)c(=O)c2[nH]1`, the cytotoxicity at 10 µM was -7.53%.

For `CS(=O)(=O)N1Cc2nccn2CC(Cn2ncccc2=O)C1` (stereo unspecified), the cytotoxicity at 10 µM is -2.04%.

In the case of `Cc1csc([C@@H]2C[C@@H]3CCN(C(=O)c4ccnnc4)C[C@H]3O2)n1`, the cytotoxicity at 10 µM was found to be 4.49%.

Regarding `Cn1cc(Br)c(C(=O)NCCCn2cc(Cl)cn2)n1`, the cytotoxicity at 10 µM is -1.49%.

As to `Cc1noc(C)c1-c1nc(C2CCCN(CCC(N)=O)C2)ccc1CO` (stereo unspecified), the cytotoxicity at 10 µM was -2.66%.

On to `CCS(=O)(=O)N1C[C@@H](O)[C@H](Oc2cccc(F)c2)C1`, for which the cytotoxicity at 10 µM is -3.65%.

On to `CS(=O)(=O)N1C[C@@H](O)[C@H](N2CCN(c3ccccc3)CC2)C1`, for which the cytotoxicity at 10 µM worked out at 20.3%.

Take `CC(=O)N1CCC(C(=O)N2CCCC(Cc3cccc(C)n3)C2)CC1` (stereo unspecified): the cytotoxicity at 10 µM was -18.6%.

For `Cc1ccc(=O)n(CC2(O)CCN(Cc3c(F)cccc3F)CC2)n1`, the cytotoxicity at 10 µM was -17.6%.

With `CN1CCc2nc(C3CCCN(C(=O)CC(C)(C)C)C3)ncc2C1` (stereo unspecified), the cytotoxicity at 10 µM was -10.3%.

With `CCOCCSc1nnc(Cc2ccccc2F)o1`, the cytotoxicity at 10 µM was found to be 8.45%.

Regarding `Cc1cncc(NCc2ccccc2N2CCOCC2)c1`, the cytotoxicity at 10 µM stood at 6.02%.

On to `COc1ccc(NC(=O)c2cccc(OC)c2OC)cc1`, for which the cytotoxicity at 10 µM turned out to be 18.5%.

As for `Cc1ccc(OCCN(C)S(=O)(=O)N2CCOCC2)cc1`, the cytotoxicity at 10 µM worked out at 0.651%.

In the case of `COc1cccc(COCC(=O)NC2CCN(CC(N)=O)CC2)c1`, the cytotoxicity at 10 µM is -8.47%.

Regarding `Cc1cc(C)n(CC(C)CNC(=O)CCc2ccco2)n1` (stereo unspecified), the cytotoxicity at 10 µM is -1.05%.

In the case of `CNC(=O)C1CCCCN1C(=O)c1csc(-c2ccc(C)o2)n1` (stereo unspecified), the cytotoxicity at 10 µM was determined as 7.55%.

On to `Cc1ccc(F)c2c1N(C(=O)Cc1c(C)nn(C)c1C)CCC2`, for which the cytotoxicity at 10 µM stood at 12.7%.

As for `CNC(=O)Cc1noc(-c2cc3c(s2)CCC(C)C3)n1` (stereo unspecified), the cytotoxicity at 10 µM stood at 4.75%.

As to `O=C(NC1CCS(=O)(=O)C1)c1ccccc1SCc1cscn1` (stereo unspecified), the cytotoxicity at 10 µM was -1.53%.

Regarding `CCC(CNC(=O)CCn1cncn1)N1CCc2ccccc2C1` (stereo unspecified), the cytotoxicity at 10 µM is -137%.

Regarding `CC1CN(C(=O)Nc2cc(C(F)(F)F)c[nH]c2=O)CC(C)(C)O1` (stereo unspecified), the cytotoxicity at 10 µM came out at 8.96%.

Take `CCc1ccc(S(=O)(=O)N2CCCn3ncnc32)s1`: the cytotoxicity at 10 µM is -0.908%.

On to `COc1ccc2c(c1)CCCC2CC(=O)O` (stereo unspecified), for which the cytotoxicity at 10 µM was -2.74%.

Turning to `COC(=O)c1cccc(S(=O)(=O)Nc2ccc(F)c(C(N)=O)c2)c1`, the cytotoxicity at 10 µM is 8.67%.

For the molecule `O=C(c1ccc(CN2CC(n3cccn3)C2)cc1)N1CCCC1`, the cytotoxicity at 10 µM turned out to be 9.56%.

As for `Cn1ccnc1CN1CCN(c2ncnc3ccsc23)CC1`, the cytotoxicity at 10 µM is -7.95%.

Turning to `Cn1cnc(S(=O)(=O)Nc2cc(C(N)=O)ccc2Cl)c1`, the cytotoxicity at 10 µM came out at 3.86%.

Regarding `COC(=O)N1CCC(Nc2ccc(Cl)c(C#N)n2)C1` (stereo unspecified), the cytotoxicity at 10 µM is -3.44%.

`CNC(=O)CN1CCC(NC2CSCCc3ccccc32)CC1` (stereo unspecified): the cytotoxicity at 10 µM was -4.28%.

Take `COc1cc(C2(C(=O)NCCn3ccnc3)CCCC2)ccc1C`: the cytotoxicity at 10 µM worked out at 8%.

Take `O=C(c1cc2c([nH]c1=O)CCC2)N1CCCC1c1ccccc1` (stereo unspecified): the cytotoxicity at 10 µM is -5.76%.

For the molecule `CC(=O)NCCNC(=O)c1cccc(Cn2nc(C)cc2C)c1`, the cytotoxicity at 10 µM is -10.3%.

As for `CC(C)c1nn(C)c(N2CCOCC2)c1CNCc1nncn1C`, the cytotoxicity at 10 µM amounted to 5.59%.

As for `O=C(c1c[nH]c2ncccc12)N1CCC(COc2ccccc2)CC1`, the cytotoxicity at 10 µM came out at 14.4%.

In the case of `CCC(Nc1nnnn1-c1ccccc1)C(=O)Nc1ccccc1C` (stereo unspecified), the cytotoxicity at 10 µM is -13.1%.

In the case of `CCc1cc(CNC(=O)N2Cc3ccccc3N(C)CC2C)on1` (stereo unspecified), the cytotoxicity at 10 µM stood at 4.38%.

On to `CCNC(=O)CN1CCCN(C(=O)C2CCCc3[nH]ncc32)CC1` (stereo unspecified), for which the cytotoxicity at 10 µM was 4%.

On to `CCCC(C)C(=O)NCc1cn2cc(Br)ccc2n1` (stereo unspecified), for which the cytotoxicity at 10 µM was -6.6%.

With `N#Cc1cccc(C(=O)NC2CCc3c(ccc(=O)n3CC3CC3)C2)c1` (stereo unspecified), the cytotoxicity at 10 µM was determined as 0.908%.

As for `C[C@H]1C[C@H]2CN(C(=O)CCc3ccccc3)CC[C@H]2O1`, the cytotoxicity at 10 µM was -75.6%.

On to `CCC(CO)N(Cc1cccc(O)c1)Cc1ccccc1C` (stereo unspecified), for which the cytotoxicity at 10 µM is -8.22%.

For `O=C1[C@@H]2C[C@H](O)CCN2C(=O)CN1CCSc1ccccn1`, the cytotoxicity at 10 µM was -2.96%.

In the case of `COc1cnc(N2C[C@@H](CN3CCOCC3)C[C@H](CO)C2)nc1`, the cytotoxicity at 10 µM is -6.16%.

On to `CN(C)CC1(O)CCCN(c2noc(-c3ccccc3)n2)CC1` (stereo unspecified), for which the cytotoxicity at 10 µM worked out at 0.0264%.

With `Cc1nnsc1C(=O)N1CCCC(c2nccn2Cc2cscn2)C1` (stereo unspecified), the cytotoxicity at 10 µM worked out at 2.62%.

`O=C(c1cccc(C2CCNC2)c1)N1CCC(c2ccncc2)CC1` (stereo unspecified): the cytotoxicity at 10 µM is -1.12%.

As to `CCN(CC)C(=O)Cn1cc(-c2nc(-c3ccccc3C)no2)nn1`, the cytotoxicity at 10 µM is -2.46%.

Turning to `CC(C)(CNC(=O)c1ccco1)CNC(=O)c1ccco1`, the cytotoxicity at 10 µM was -3.97%.

`O=C(COc1cccc(Cl)c1)N1CCOCC(O)(CN2CCCC2)C1` (stereo unspecified): the cytotoxicity at 10 µM is -4.68%.

Regarding `COc1nccnc1-c1cccc(-c2ccn(CC3COCCO3)n2)c1` (stereo unspecified), the cytotoxicity at 10 µM is -3.65%.

In the case of `Cc1nc(C(=O)N2CCC(c3nnc(Cn4ccnc4)n3C)CC2)cs1`, the cytotoxicity at 10 µM was -127%.

As for `Cc1ccc(CN2C[C@@H](C(=O)O)[C@H](c3ccccn3)C2)o1`, the cytotoxicity at 10 µM is -3.88%.

For `CC(=O)c1cn(CC(=O)N2CCCC(O)(CO)C2)c2ccccc12` (stereo unspecified), the cytotoxicity at 10 µM is -4.87%.

Take `NC1CCCc2c1cnn2-c1cc(F)cc(F)c1` (stereo unspecified): the cytotoxicity at 10 µM stood at 6.54%.

Turning to `O=C(NCCc1cccnc1)c1cn(CCN2CCNCC2)nn1`, the cytotoxicity at 10 µM was -7.82%.

As for `Cc1nc(C)c(CC(=O)N2C[C@@H](C(=O)O)[C@H](c3ccncc3)C2)s1`, the cytotoxicity at 10 µM is -127%.

For the molecule `CCN1CCCC1CNC(=O)c1cc(COc2cccc(F)c2)[nH]n1` (stereo unspecified), the cytotoxicity at 10 µM was -5.96%.

For the molecule `Cc1ccccc1CSc1nc(N)cc(N2CCOC(C(N)=O)C2)n1` (stereo unspecified), the cytotoxicity at 10 µM came out at 5.27%.

As for `Cc1oc(C(=O)O)cc1S(=O)(=O)Nc1ccc(Br)cc1Cl`, the cytotoxicity at 10 µM was -5.09%.

`CC(=O)N1CCN(C(=O)Nc2cnc3c(cnn3C(C)C)c2)CC1`: the cytotoxicity at 10 µM was -0.192%.

As to `O=C(c1cc2c(s1)CCC2)N1CCCC1Cn1cccn1` (stereo unspecified), the cytotoxicity at 10 µM is -3.12%.

As to `CC(C)c1nc(C2CCCN(C(=O)CCCn3ccnc3)C2)no1` (stereo unspecified), the cytotoxicity at 10 µM was -17.2%.

Regarding `O=C(CCc1ccccc1)N1CC(n2cncn2)C1`, the cytotoxicity at 10 µM is -15.7%.

For `CN(C)c1cc(CNC(=O)c2ccccc2S(C)(=O)=O)ccn1`, the cytotoxicity at 10 µM was -10.7%.

Consider `CS(=O)(=O)c1cccc(C(N)c2ccccc2)c1` (stereo unspecified), for which the cytotoxicity at 10 µM is -19.3%.

On to `CC(Cc1ccc(Cl)cc1)NC(=O)Nc1cnn(CC(N)=O)c1` (stereo unspecified), for which the cytotoxicity at 10 µM was -5.86%.

Turning to `Cc1csc(N2CCN(C(=O)NCCNc3ncccn3)CC2)n1`, the cytotoxicity at 10 µM is -18.8%.

With `CCOCC(O)CN1CCN(C(=O)C2CCCC2)CC1` (stereo unspecified), the cytotoxicity at 10 µM was -13%.

Take `Cc1ccc(N2CCCC(NCc3cccs3)C2)nn1` (stereo unspecified): the cytotoxicity at 10 µM is -33%.

With `Cc1ccc(N2CCCC(NCc3ccc4c(c3)OCCO4)C2)nn1` (stereo unspecified), the cytotoxicity at 10 µM was -20.1%.

In the case of `CC1CN(c2ccc(CNC(=O)c3ccn(C)c(=O)c3)cn2)CCO1` (stereo unspecified), the cytotoxicity at 10 µM is 2.82%.

Take `CC(C)n1ccnc1CN1CCCN(C(=O)COC2CCCC2)CC1`: the cytotoxicity at 10 µM was -0.602%.

Regarding `O=c1n(CCSCc2ccccc2F)nc2ccccn12`, the cytotoxicity at 10 µM worked out at 0.168%.

Regarding `CNC(=O)[C@@H](C1CC1)N1CCC[C@H]1C(=O)NCC(C)C`, the cytotoxicity at 10 µM is -2.45%.

Take `Cc1ncsc1CN1C[C@H](OCc2ccncc2)[C@H]2OCCC[C@H]21`: the cytotoxicity at 10 µM was -139%.

Turning to `Cc1oc(C(C)C)cc1C(=O)N1C[C@@H]2CC[C@H]1CN(S(=O)(=O)N(C)C)C2`, the cytotoxicity at 10 µM was -127%.
